Source: PubChem BioAssay
SIRT5 inh: inhibitors of human sirtuin-5 desuccinylase | Q9NXA8 | Purified SirT5, succinyl-peptide AMC, trypsin-coupled fluorescence | inhibition, % at 15 µM | 1.1% of 330,000 active; in the data active = inhibition above about 15%
Target sequence (Q9NXA8 whole entry, looked up): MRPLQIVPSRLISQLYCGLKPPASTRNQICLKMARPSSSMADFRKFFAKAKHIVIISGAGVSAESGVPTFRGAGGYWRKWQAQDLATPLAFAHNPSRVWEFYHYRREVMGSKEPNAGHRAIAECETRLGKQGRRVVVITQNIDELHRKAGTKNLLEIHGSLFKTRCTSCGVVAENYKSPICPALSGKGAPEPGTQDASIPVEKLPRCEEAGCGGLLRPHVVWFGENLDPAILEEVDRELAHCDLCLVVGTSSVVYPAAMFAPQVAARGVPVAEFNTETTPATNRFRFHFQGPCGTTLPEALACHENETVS
E-sel inducer: induces E-selectin expression in human endothelial cells | P16581 | HUVEC E-selectin immunofluorescence imaging; normalized: neutral wells 0, TNF-alpha wells 100 | activation, % at 7.58 µM | 0.37% of 260,000 active | AID 686992;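 active = mean E-selectin-positive cell signal at least 10% of the positive control, reached in at least 60% of replicates, without over 20% cell loss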
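material = human umbilical vein endothelial cells (HUVEC), E-selectin induction | quantity = 3,000 cells/well | medium = EGM-2 growth medium on 0.1% gelatin-coated wells | technique = immunofluorescence imaging | read-out basis = % PE-positive cells | control set = TNF-alpha positive control, DMSO neutral control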
FGF22 binding: FGF22 (human) thermal shift binding; Q9HCT0; recombinant FGF22 thermal shift, SYPRO orange fluorescence; percent of sucrose octasulfate shift, DMSO zero; activity (Tm shift, normalised), % at 9.99 µM; 1.5% of 340,000 active; AID 651658;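 active = mean Tm shift, scaled 0 neutral to 100 positive control, at about 1.3% or above, every replicate too, limit read from the data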
Target sequence (Q9HCT0 whole entry, looked up): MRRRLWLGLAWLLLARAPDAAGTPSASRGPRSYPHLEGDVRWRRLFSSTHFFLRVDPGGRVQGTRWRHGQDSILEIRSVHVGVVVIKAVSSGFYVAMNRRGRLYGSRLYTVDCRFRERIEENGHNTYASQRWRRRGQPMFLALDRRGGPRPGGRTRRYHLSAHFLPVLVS
miR-122 sensor: miR-122 inhibition in Huh7 cells; Huh7 miR-122 Renilla luciferase sensor, 48 h; neutral wells = 0, positive control = 100; activation (reporter increase), % at 12.5 µM; 0.3% of 340,000 active;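 active = mean replicate activation score at least 90 and every replicate individually at or above 90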;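 note: higher luciferase means less miR-122 activity so hits act as miR-122 inhibitors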
S100A4 inh HTS: blocks human S100A4 binding to myosin IIA peptide. S100A4/TAMRA-MyoIIA peptide fluorescence polarization. inhibition, % at 10.7 µM. 0.14% of 360,000 active. AID 652163;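 active = mean inhibition of at least 70% across replicates, with every replicate also reaching that level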
Target sequence (P26447 whole entry, looked up): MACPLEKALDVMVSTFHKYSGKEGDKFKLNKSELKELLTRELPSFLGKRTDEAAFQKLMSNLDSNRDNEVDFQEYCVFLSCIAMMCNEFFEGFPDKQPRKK
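Test system: S100A4 monomer protein; Medium: HEPES pH 7.2 with CaCl2, KCl, NaCl, DTT, Triton; Probe or stimulus: TAMRA-labelled myosin IIA heavy-chain peptide probe, 5 nM; Doses: one dose per compound; Times: polarization read 5 min after assay mix addition, stable 5–60 min; Benchmarks: neutral control DMSO, positive control TFP.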
* marks the source's active call; other numbers are inactive results; / = no result given; + = active, no number; [ ] = dose if it differs, or a comment. Only some compounds are listed: those with a hit (about 2.5% of all), similar ones and a draw of the others.

SMILES	SIRT5 inh	E-sel inducer	FGF22 binding	miR-122 sensor	S100A4 inh HTS
COc1ccc(NC(=O)Nc2ccc3c(c2)C(=O)N([C@H](C)CO)C[C@H](C)[C@@H](CN(C)S(=O)(=O)c2cn(C)cn2)OCCCC[C@H](C)O3)cc1	/	0	1.4*	-9[16.7 µM]	/
O=C1NN(c2ccc(Cl)cc2)C(=O)/C1=C\c1ccc(-c2cccc(C(=O)O)c2)o1	28*	/	0	/	-9
C[C@@H]1CN([C@@H](C)CO)C(=O)Cc2cc(NC(=O)Cn3cnnn3)ccc2O[C@H]1CN(C)C(=O)Nc1ccc(C(F)(F)F)cc1	4	415*	-1	22[16.7 µM]	-10
COC(=O)c1cc(C(=O)OC)[nH]n1	16*	/	0	/	0
Cc1noc(C)c1S(=O)(=O)Nc1ccc2c(c1)C(=O)N([C@@H](C)CO)C[C@@H](C)[C@H](CN(C)Cc1ccc(C(F)(F)F)cc1)OCCCC[C@@H](C)O2	17*	0	0	-15[16.7 µM]	1
COc1ccc2c(C#CCCO)c(-c3ccc(S(C)(=O)=O)cc3)sc2c1	-7	0	45*	-11	1
CCOc1ccc(C(=O)N2CCN(S(=O)(=O)c3cccs3)CC2)c(OCC)c1	7	33*	0	-2	4
COC(=O)[C@H]1[C@H](CO)[C@H]2Cn3c(ccc(-c4cncnc4)c3=O)[C@H]2N1C(=O)C1CCC1	-31	1	0	0[16.7 µM]	8
CCC(=O)N(C)C[C@@H]1Oc2cc(-c3cncnc3)ccc2S(=O)(=O)N([C@H](C)CO)C[C@H]1C	-5	0	/	-6[16.7 µM]	18
CC(C)NC(=O)N(C)C[C@@H]1Oc2ccc(NC(=O)Nc3ccccc3)cc2CC(=O)N([C@@H](C)CO)C[C@@H]1C	0	/	0	-8[16.7 µM]	-8
COc1ccc(CN(C)C[C@H]2Oc3c(NC(=O)Nc4ccc(C(F)(F)F)cc4)cccc3C(=O)N([C@H](C)CO)C[C@H]2C)cc1	4	0	-1	-1[16.7 µM]	-3
COc1ccc(NS(=O)(=O)c2cc(C(=O)OC(C)C(=O)N3CCOCC3)ccc2Cl)cc1 (centres undefined)	-5	/	0	/	-5
COc1cc(C(=O)Nc2cccc(C)n2)ccc1OCC(=O)N1CCOCC1	-6	-1	0	-1	0
CCOC(=O)CSc1ccc2ccccc2n1	-2	/	43*	/	-5
CC(NC(=O)CSc1n[nH]c(=O)[nH]c1=O)C1CC2CCC1C2 (centres undefined)	-7	4	0	/	4
Cc1oc(-c2cccc(Cl)c2)nc1CN(C)C1CCOC1 (centres undefined)	-1	/	0	/	-4
Brc1ccc2oc(-c3ccn[nH]3)cc2c1	/	74*	0	-4	14
CO[C@@H]1CN(C)C(=O)c2cc(NC(=O)c3ccno3)ccc2OC[C@@H](C)N(S(C)(=O)=O)C[C@H]1C	-2	0	0	/	22
CCOc1cc(C)c(S(=O)(=O)Nc2ccc(F)cc2)cc1C	/	/	/	304*	/
O=C(COc1ccccc1)NCC(=O)N/N=C/C=C/c1ccccc1	20*	-3	0	/	2
CCOC(=O)C1(Cc2cccc(OC)c2)CCCN(Cc2c(C)nn(C(C)C)c2C)C1 (centres undefined)	-2	0	0	1	-10
COc1cc(NC(=O)C/C(C)=N/NC(=O)C2CCCCC2)c(OC)cc1Cl	0	56*	0	3	-41
C/[N+]([O-])=C\CC(=O)c1ccc(-c2ccccc2)cc1	-3	0	0	/	6
Cc1[nH]nc2c1C(c1ccoc1)C(C#N)=C(N)O2 (centres undefined)	/	/	/	-8	/
COc1cc(/C=C2\SC(c3ccc(C)cc3)=NC2=O)cc(OC)c1O	-9	/	0	/	-3
SMILES	SIRT5 inh	E-sel inducer	FGF22 binding	miR-122 sensor	S100A4 inh HTS
CCC(=O)Nc1ccc2c(c1)C(=O)N(C)C[C@H](OC)[C@@H](C)CN(CC1CCCCC1)[C@H](C)CO2	18*	0	0	-15[16.7 µM]	-3
O=C(c1ccccc1F)N1CC2(C1)[C@H](c1ccccc1)[C@@H](CO)N2CC1CCOCC1	3	0	0	/	1
COc1ccc(C2CC(c3cccs3)=NN2C(=O)CN2CCCCC2)cc1 (centres undefined)	33*	/	0	-1	-2
COc1ccc([N+](=O)[O-])cc1/C=N/NC(=O)c1nonc1N	-1	0	0	-9	1
Cc1ccc(-c2cc(C(=O)OCC(=O)N(C)C3CCS(=O)(=O)C3)c3ccccc3n2)o1 (centres undefined)	-28	-2	43*	/	-1
COc1ccc(S(=O)(=O)Nc2ccc3c(c2)C(=O)N([C@@H](C)CO)C[C@@H](C)[C@H](CN(C)S(=O)(=O)c2cccs2)OCCCC[C@@H](C)O3)cc1	16*	/	0	-7[16.7 µM]	-47
O=C(c1ccncc1)N1CC2(C1)[C@H](c1ccccc1)[C@H](CO)N2CC1CCCC1	3	0	0	/	3
CC(C)NC(=O)NCC[C@H]1CC[C@H](NC(=O)Nc2ccccc2)[C@@H](CO)O1	2	0	0	-2[16.7 µM]	11
c1ccc(C[C@H]2CN=C(Nc3ccccc3)N2CC2CCCCC2)cc1	0	1	0	-2	0
Cc1ccc(C)c(S(=O)(=O)Nc2ccc3sc(C)nc3c2)c1	/	/	/	428*	/
CCOc1ccccc1NC(=O)COC(=O)C1CC(=O)N(c2c(C)cccc2C)C1 (centres undefined)	19*	/	0	7	-2
C/C=C/c1ccc2c(c1)O[C@H](CN(C)C(=O)NC1CCCC1)[C@H](C)CN([C@@H](C)CO)S2(=O)=O	-5	2	0	0[16.7 µM]	-5
Nc1c(Cl)cc(-c2csc(N3CCCC3c3nc4cc(Cl)c(Cl)cc4n3CCCO)n2)cc1Cl (centres undefined)	-6	0	0	17	-10
CCCC#Cc1ccc2c(c1)O[C@@H](CN(C)CC1CCOCC1)[C@H](C)CN([C@H](C)CO)S2(=O)=O	24*	0	0	7[16.7 µM]	-6
COc1cccc2c1C(=O)c1c(O)c3c(c(O)c1C2=O)CC(O)(C(C)=O)CC3OC1CC(O)C(O)C(C)O1 (centres undefined)	/	1	-1	0	+
CC(C)N(C(=S)NC1CC2CCC1C2)c1ccccc1 (centres undefined)	3	/	44*	-7	1
COc1ccc(S(=O)(=O)N(C)C[C@@H]2Oc3cc(C#CC4CC4)ccc3S(=O)(=O)N([C@@H](C)CO)C[C@H]2C)cc1	13	0	0	12[16.7 µM]	-6
Cc1ccc(N/C=C(\[N+](=O)[O-])S(=O)(=O)c2ccccc2)cc1	-1	/	0	/	0
O=C1CN(C(=O)/C=C/c2ccco2)c2ccccc2N1	-3	/	44*	/	0
C[C@@H]1CN([C@@H](C)CO)S(=O)(=O)c2ccc(-c3cccc(C#N)c3)cc2O[C@H]1CN(C)C(=O)c1ccc(F)cc1	-2	0	0	-9[16.7 µM]	-2
CCOC(=O)c1c(-c2ccc(OC)cc2)csc1NC(=O)CCN1CCOCC1	-4	1	42	/	1
CCC(Sc1nc(C)cc(C)n1)C(=O)Nc1cc(C)on1 (centres undefined)	-2	/	44*	/	-26
